# Screens deposited in PubChem BioAssay by The Scripps Research Institute Molecular Screening Center.
# Compounds with a hit are over-represented: about 3.5% of the library has one in this group of screens.
# mABHD4 FP = ABHD4 inhibitors, primary screen, biochemical, fluorescence polarization, mouse; AID 720543, 2013; purified mABHD4, FP-Rh probe fluorescence polarization; (Lyso)-N-acylphosphatidylethanolamine lipase (Mus musculus), Q8VD66; actives 0.54% (n = 370,000); inhibition, % at 8.92 µM;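 active = inhibition exceeding the mean over every tested compound plus 3 SD, cut at about 30% in these data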;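 also: 0% = plate median of compound wells and 100% = S159A mutant with DMSO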
#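 Assay system: wild-type mouse ABHD4 protein; compound: single nominal dose of 8.92 µM, 0.89% DMSO final; schedule: 45 min + 60 min at 25 °C; measured by: FP readout, ex 525 nm / em 598 nm; evaluation: % inhibition of FP-Rh probe binding versus controls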
# PRMT1 FP inh = PRMT1 methyltransferase inhibitors, primary screen, biochemical, fluorescence polarization | Protein arginine N-methyltransferase 1 (Homo sapiens), Q99873 | recombinant PRMT1, activity-based probe fluorescence polarization | inhibition, % at 2.79 µM | actives 1.3% (n = 370,000);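 active = inhibition above about 21% made by adding two undisclosed values, limit read from the data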
# Target sequence (Q99873 whole entry, looked up): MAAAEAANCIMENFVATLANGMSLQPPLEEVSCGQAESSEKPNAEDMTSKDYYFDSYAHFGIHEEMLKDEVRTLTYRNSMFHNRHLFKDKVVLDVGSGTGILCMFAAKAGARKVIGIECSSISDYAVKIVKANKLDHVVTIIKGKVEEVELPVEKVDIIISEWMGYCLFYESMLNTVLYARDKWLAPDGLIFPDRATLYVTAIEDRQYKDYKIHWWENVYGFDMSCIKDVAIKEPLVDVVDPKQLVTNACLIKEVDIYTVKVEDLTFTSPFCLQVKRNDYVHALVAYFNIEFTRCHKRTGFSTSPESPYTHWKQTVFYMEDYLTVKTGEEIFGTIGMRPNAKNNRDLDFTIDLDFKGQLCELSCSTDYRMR
# rCAG RNA binder = binders of r(CAG) RNA repeats, primary screen, biochemical, fluorescence; actives 1.3% (n = 370,000); r(CAG) RNA repeat, TO-PRO-1 dye displacement fluorescence; AID 651821, 2012; inhibition, % at 3 µM;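 active = inhibition above the plate cutoff, the mean of all test compounds on that plate plus 3 SD, cut at about 35% in these data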;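 also: 0% = DMSO alone and 100% = 100 µM mitoxantrone as full dye displacement; higher means more dye released from RNA so lower well fluorescence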
# SIAE primary = human SIAE inhibitors, primary screen, biochemical, fluorescence polarization, FP-Rh probe, 1536-well HTS; SIAE FP-Rh probe binding; inhibition, % at 9.66 µM; actives 0.69% (n = 370,000); AID 1053197, 2014;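 active = inhibition above a cutoff: mean of compounds within the control limits plus 3 SD of those, cut at about 17% in these data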;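 also: 0% = plate median of compound wells and 100% = probe without SIAE protein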
# HTRA1 inh = HTRA1 serine protease inhibitors, primary screen, biochemical, fluorescence polarization, HTS. Q92743. inhibition, % at 5.96 µM. recombinant HTRA1, FP-rhodamine activity-based probe. AID 504803, 2011. actives 0.5% (n = 340,000); in the data active = inhibition above about 36%;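 also: 0% = enzyme with DMSO and 100% = wells lacking enzyme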
# TCR-CD3 inh = inhibitors of human TCR-CD3 interaction, primary screen, biochemical, fluorescence, TAMRA-labeled TCR probe; T-cell receptor (TCR); actives 0.37% (n = 360,000); inhibition, % at 9.4 µM; in the data active = inhibition above about 19%;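 also: recombinant mutant TCR 2C K166C tagged with TAMRA read by polarization; 0% = receptor in buffer alone and 100% = receptor with positive control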
# SIAE inh conf = human SIAE inhibitors, retest, confirmation, biochemical, fluorescence polarization, FP-Rh probe, triplicate; actives 13% (n = 2,300); inhibition, % at 9.66 µM; shares compounds with SIAE primary; SIAE FP-Rh activity-based probe;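 active = mean inhibition of the replicates above the hit cutoff set in the primary screen, cut at about 17% in these data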;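 also: 0% = SIAE with DMSO and probe and 100% = probe without SIAE; inhibitors lower polarization as more probe stays unbound to SIAE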
# The depositor's hits bear a star; nt = no result given.
SMILES,mABHD4 FP,PRMT1 FP inh,rCAG RNA binder,SIAE primary,HTRA1 inh,TCR-CD3 inh,SIAE inh conf
Cc1ccccc1C(=O)NC1CCCCN(Cc2ccc(Cl)cc2)C1=O (stereo not drawn),2,2,3,-2,nt,nt,nt
CC(Cl)C(=O)N1CCC(C(=O)NCC2COc3ccccc3O2)CC1 (stereo not drawn),3,9,3,-2,nt,nt,nt
C=CCN1C(=O)[C@@H](CC(=O)NCc2ccccc2)[C@]2(C(=O)OCC)CCCCC/C=C/12,-1,0,5,5,nt,nt,nt
C=CCN1[C@H](C#N)[C@@H](c2ccccc2)[C@H]1CO,2,-4,4,-1,nt,nt,nt
COc1ccc(/C=C(\C#N)C(=O)NCCc2ccccc2)cc1OCc1ccccc1,-6,1,-1,-25,-3,7,nt
Cc1ccc(C(=O)O)cc1NC(=S)NC(=O)Cc1ccccc1,-13,2,4,-3,13,-11,nt
COc1ccc(OC(=O)Nc2ccccc2)cc1,5,-2,-2,19*,-3,2,2
CCC(=O)NC(c1cccs1)c1cc(Cl)c2ccccc2c1O (stereo not drawn),-13,0,5,2,-33,5,nt
C[C@H](NC(=O)OCc1ccccc1)P(=O)(O)O,7,-2,0,4,nt,nt,nt
CC1(C)CC(=O)C=C(Nc2ccccc2NC(=O)c2cccc(F)c2F)C1,4,1,-1,0,nt,nt,nt
COc1ccc(C=CC(=O)c2ccc(OCc3ccccc3)c(OC)c2)cc1OC,-20,6,11,-11,-22,4,nt
Cc1ccc2nc(-c3ccc(NC(=O)CSc4nnc(-c5cc(C)[nH]n5)n4N)cc3)sc2c1,-5,-4,6,-1,nt,nt,nt
CCc1cccc(C)c1NC(=O)COC(=O)c1cc([N+](=O)[O-])ccc1N1CCOCC1,5,-3,-2,19*,4,1,0
CC1=C(C(=O)Nc2cc(C(=O)N3CCN(c4ccc(Cl)cc4)CC3)ccc2C)SCCO1,8,3,4,19*,-5,2,-1
O=[N+]([O-])c1ccc(N/N=C/c2cccc(O)c2)cc1,15,3,10,20*,-2,-3,-2
O=C(COC(=O)COc1ccc(Cl)cc1)Nc1ccc2c(c1)OCCO2,3,0,2,18*,5,5,1
CN(C)NC(=S)NC(=O)C12CC3CC(CC(C3)C1)C2,-6,0,3,0,-2,5,nt
CCCNC(=S)NNC(=O)c1cc(-c2cccnc2)nc2ccccc12,1,1,20,4,-3,-2,nt
COc1ccc(CNc2ncc(-c3ccc(F)cc3)n2C)c2ccccc12,15,-4,5,18*,-14,4,8
CCCCc1ccc(NC(=S)Nc2ccc(Nc3ccc(OC)cc3)cc2)cc1,25,10,7,27*,31,-5,13
Cc1ccc(NC(=S)N/N=C/c2c(C)[nH]c3ccccc23)cc1,18,1,30,38*,32,3,38*
Cc1ccc(C2Nc3cccc4cccc(c34)N2)s1,8,6,15,27*,14,5,13
COc1ccc(Nc2nc(NCc3ccco3)nc(N/N=C/c3ccc(O)cc3)n2)cc1,8,-2,13,29*,17,4,3
Cc1ccnc(NCc2cc(Cl)cc(Cl)c2O)c1,-2,5,1,1,3,-6,nt
COC(=O)[C@]12C[C@H](CC(=O)N3CCN(C(=O)c4ccco4)CC3)C(=O)N(Cc3ccc4c(c3)OCO4)C1=C[C@H](C(C)C)O[C@@H]2C1CC1,1,8,6,-3,nt,nt,nt
SMILES,mABHD4 FP,PRMT1 FP inh,rCAG RNA binder,SIAE primary,HTRA1 inh,TCR-CD3 inh,SIAE inh conf
O=C(Cn1cnc2c(cnn2-c2ccccc2)c1=O)c1ccc(Cl)cc1,10,-2,0,39*,2,-5,0
COc1ccc(-c2nc(-c3ccc4c(c3)OCO4)[nH]c2-c2ccc(OC)cc2)cc1,13,-1,5,19*,7,4,0
O=C1CCC[C@H]2C[C@H](NCc3cccc(I)c3)CC[C@]23CCCN13,0,3,nt,-1,nt,nt,nt
O=C(CSc1nncs1)Nc1ccc2[nH]c(=O)[nH]c2c1,0,-2,0,17*,-1,8,2
Cc1ccc(S(=O)(=O)N2[C@@H](c3cccc(Cl)c3)C(C(=O)O)=CC[C@H]2c2ccc(Cl)cc2)cc1,11,5,10,-7,-72,-4,nt
COc1ccc(NCC(=O)N/N=C(\C)c2cc3ccccc3o2)cc1,4,1,4,18*,1,2,8
CCOc1ccc(-n2c(SCC(=O)Nc3ccc(S(=O)(=O)Nc4cc(C)nc(C)n4)cc3)nnc2-c2ccncc2)cc1,-3,-1,20,8,nt,nt,nt
c1ccc(Cn2ccc3ccc(-c4ccc5ccn(Cc6cccc(Oc7ccccc7)c6)c5c4)cc32)cc1,11,1,27,-1,nt,nt,nt
COc1cc(OC)c(NC(=O)N2CCOCC2)cc1Cl,0,-4,-1,25*,3,-4,2
Cc1ccc(S(=O)(=O)NC(=O)c2cc(C)n(C3CC3)c2C)cc1,12,-3,3,24*,3,4,5
O=C(COC(=O)c1ccccc1SCC(=O)N1CCCC1)Nc1ccc(OC(F)F)cc1,-7,19,-1,20*,2,3,1
CCCCNc1c(-c2cccc(-c3ccc(OC)cc3)c2)nc2cc(C)ccn12,29,6,1,22*,13,0,15
CCOC(=O)CN1C(=O)S/C(=C/c2ccc(C)o2)C1=O,13,14,9,7,0,-3,nt
Cc1ccc(CN2CCN(Cc3cc(=O)c4ccccc4[nH]3)CC2CCO)o1 (stereo not drawn),0,-2,-2,17*,0,0,-10
O=C(O)c1ccccc1NC(=O)C(c1ccccc1)c1ccccc1,-1,3,13,-2,-6,-2,nt
O=S(=O)(c1cccc(-c2n[nH]c(=S)n2-c2cccc(C(F)(F)F)c2)c1)N1CCOCC1,-2,6,10,7,1,2,nt
O=C1C[C@@H](C(=O)Nc2ccc(Cl)cc2)[C@@H](c2ccccc2)O1,-4,-3,1,-7,nt,nt,nt
Cc1ccc(C(=O)N/C(=C/c2ccc(Cl)cc2)C(=O)NCC2CCCO2)cc1 (stereo not drawn),1,-3,-2,29*,1,-2,-4
Cc1cccc(C(=O)NCC(=O)NC(C)CCc2ccccc2)c1 (stereo not drawn),-3,1,-1,20*,-4,7,-1
